# Activity calls are given as the source filed them. The rule behind the calls is not given here.
# Experiments:
# [1] = system: Trichomonas vaginalis; assay: Antiparasitic activity against Trichomonas vaginalis assessed as parasite growth inhibition at 50 uM after 24 hrs by hemacytometer relative to control; format: functional; conditions: read-out: GI
# Procedure, shortened: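 G3 strain cultured in TYM Diamond's medium in 15 mL tubes, with compound in DMSO. Controls were untreated and 0.1% DMSO. After 24 h, cells were counted by hemacytometer and normalized to the DMSO controls. Screening was at 50 μM. IC50 came from titrations of 5–40 μM with variable-slope regression, 4 independent trials on different days, and was then re-confirmed.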
# [2] = system: Giardia intestinalis; assay: Antiparasitic activity against Giardia lamblia WB trophozoites assessed as parasite growth inhibition at 50 uM after 48 hrs by ATP bioluminescence-based CellTiter-Glo luminescent cell viability assay relative to control; format: functional; conditions: Giardia duodenalis; for inhibition of growth at 50 µM: read-out: GI
# Procedure, shortened: (§1)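 Trophozoites kept axenically in TYI-S-33 with penicillin and streptomycin. Each well held 5000 trophozoites and was incubated 48 h at 37 °C under anaerobic conditions in a GasPak pouch. Read-out was CellTiter-Glo ATP luminescence. Controls were 0.5% DMSO vehicle and 30 μM metronidazole. Primary screen at 50 μM in duplicate; hits were those above 50% inhibition. EC50 came from triplicate 8-point series (0.39–50 μM) and dose-response curves.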
# [3] = system: Entamoeba histolytica; assay: Antiparasitic activity against Entamoeba histolytica HM-1:IMSS trophozoites assessed as parasite growth inhibition at 50 uM after 48 hrs by ATP bioluminescence-based CellTiter-Glo luminescent cell viability assay relative to control; format: functional; conditions: for inhibition of growth at 50 µM: read-out: GI; procedure, shortened: as §1
# [4] = system: Giardia intestinalis; assay: Antiparasitic activity against Giardia lamblia WB trophozoites assessed as parasite growth inhibition after 48 hrs by ATP bioluminescence-based CellTiter-Glo luminescent cell viability assay; format: functional, organism-based; conditions: Giardia duodenalis; procedure, shortened: as §1
# [5] = system: Lacticaseibacillus rhamnosus; assay: Toxicity in Lactobacillus rhamnosus ATCC 53103 at 100 uM measured after overnight incubation by disc diffusion method; format: organism-based, GG; conditions: in vivo
# Procedure, shortened: (§2)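 Grown in Lactobacilli MRS at 37 °C under anaerobic conditions. Blank 6 mm discs were soaked 20 min at room temperature in a 100 μM working dilution in medium. Discs were placed on streaked agar alongside DMSO vehicle and antibiotic discs (levofloxacin, gentamicin), incubated overnight at 37 °C, and zones of inhibition measured in mm.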
# [6] = system: Limosilactobacillus reuteri; assay: Toxicity in Lactobacillus reuteri ATCC 23272 at 100 uM measured after overnight incubation by disc diffusion method; format: organism-based; conditions: in vivo; procedure, shortened: as §2
# [7] = system: Lactobacillus acidophilus; assay: Toxicity in Lactobacillus acidophilus ATCC 43560 at 100 uM measured after overnight incubation by disc diffusion method; format: organism-based; conditions: in vivo; procedure, shortened: as §2
# [8] = system: Escherichia coli; assay: Toxicity in Escherichia coli K-12 MG1655 at 100 uM measured after overnight incubation by disc diffusion method; format: organism-based, K-12 substr. MG1655; conditions: in vivo
# Procedure, shortened: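 Grown in Luria broth at 37 °C under aerobic conditions. Blank 6 mm discs were soaked 20 min at room temperature in a 100 μM working dilution in medium. Discs were placed on streaked agar alongside DMSO vehicle and antibiotic discs (levofloxacin, gentamicin), incubated overnight at 37 °C, and inhibition zones measured in mm.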
# [9] = system: Aspergillus parasiticus; assay: Antifungal activity against Aspergillus parasiticus NRRL5862 assessed as fungal growth at 500 uM after 24 hrs by microtiter plate liquid bioassay (reference value: 100%); format: functional
# Procedure, shortened: (§3)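 A. parasiticus grown at 35 °C on PDA. Liquid assay in RPMI 1640, 3 × 104 to 5 × 10^4 CFU per mL, triplicate wells, 35 °C. Compounds in DMSO (<2% in media). No-treatment wells carry matched DMSO. Wells scored visually 0–4 versus the no-treatment control: 0 clear, 1 25%, 2 50%, 3 75%, 4 no reduction. Scoring follows CLSI M38-A.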
# [10] = system: Aspergillus parasiticus; assay: Antifungal activity against Aspergillus parasiticus NRRL5862 assessed as fungal growth at 500 uM after 48 hrs by microtiter plate liquid bioassay (reference value: 100%); format: functional; procedure, shortened: as §3
# [11] = system: Saccharomyces cerevisiae; assay: Antifungal activity against Saccharomyces cerevisiae BY4741 assessed as fungal growth at 500 uM after 24 hrs by microtiter plate liquid bioassay (reference value: 100%); format: functional
# [12] = system: Saccharomyces cerevisiae; assay: Antifungal activity against Saccharomyces cerevisiae BY4741 assessed as fungal growth at 500 uM after 48 hrs by microtiter plate liquid bioassay (reference value: 100%); format: functional
# [13] = system: Naegleria fowleri; assay: Antiparasitic activity against Naegleria fowleri KUL trophozoites assessed as parasite growth inhibition after 48 hrs by ATP bioluminescence-based CellTiter-Glo luminescent cell viability assay; format: functional, organism-based
# Procedure, shortened: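 Strain KUL trophozoites cultured axenically in Nelson's medium with 10% FBS at 37 °C. Each well held 10 000 trophozoites, incubated under aerobic conditions without the anaerobe pouch. Read-out was CellTiter-Glo luminescence. Positive control was 50 μM amphotericin B. Hits were serially diluted in triplicate, 8 points from 0.39 to 50 μM, and EC50 was taken from dose-response curves.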
SMILES,inhibition of growth at 50 µM [1] [%],inhibition of growth at 50 µM [2] [%],inhibition of growth at 50 µM [3] [%],IC50 [4] [µM],Activity [5],Activity [6],Activity [7],Activity [8],growth inhibition (GI) [3],growth inhibition (GI) [2],Activity [9],Activity [10] [%],Activity [11] [%],Activity [12] [%],IC50 [13] [µM]
O=C1C(=O)N(CCCCCCCCN2C(=O)C(=O)c3ccccc32)c2ccccc21,30.3,80.7,100,38,Non-Toxic,Non-Toxic,Non-Toxic,Non-Toxic,,,,,,,
O=C1C(=O)N(CCCCN2C(=O)C(=O)c3cc(F)ccc32)c2ccccc21,100,1.2,,,Non-Toxic,Non-Toxic,Non-Toxic,Non-Toxic,inactive,,,,,,
O=C1C(=O)N(CCCCCN2C(=O)C(=O)c3cc(Br)ccc32)c2ccccc21,100,,,,Non-Toxic,Non-Toxic,Non-Toxic,Non-Toxic,inactive,inactive,100%,100,50,100,
O=C1C(=O)N(CCN2C(=O)C(=O)c3cc(Br)ccc32)c2ccccc21,100,,,,Non-Toxic,Non-Toxic,Non-Toxic,Non-Toxic,inactive,inactive,,,,,
O=C1C(=O)N(CCN2C(=O)C(=O)c3cc(F)ccc32)c2ccccc21,45.5,8.15,,,Non-Toxic,Non-Toxic,Non-Toxic,Non-Toxic,inactive,,,,,,
CCCCCCCCCCCCCCCCOP(=O)([O-])OCC[N+](C)(C)C [MILTEFOSINE],,,,,,,,,,,,,,,54.5
O=C1C(=O)N(CCCCCCN2C(=O)C(=O)c3cc(Br)ccc32)c2ccccc21,100,43.2,,,Non-Toxic,Non-Toxic,Non-Toxic,Non-Toxic,inactive,,,,,,
O=C1C(=O)N(CCCCCCCCN2C(=O)C(=O)c3cc(F)ccc32)c2ccccc21,100,,13.8,,Non-Toxic,Non-Toxic,Non-Toxic,Non-Toxic,,inactive,,,,,
O=C1C(=O)N(CCCBr)c2ccccc21,59.9,22.9,1.32,,Non-Toxic,Non-Toxic,Non-Toxic,Non-Toxic,,,75 - 100%,100,50,75,
O=C1C(=O)N(CCCCCCN2C(=O)C(=O)c3cc(Cl)ccc32)c2ccccc21,93.9,94.5,,31.5,Non-Toxic,Non-Toxic,Non-Toxic,Non-Toxic,inactive,,,,,,
O=C1C(=O)N(CCCCCCN2C(=O)C(=O)c3ccccc32)c2ccccc21,45.5,9.68,,,Non-Toxic,Non-Toxic,Non-Toxic,Non-Toxic,inactive,,,,,,
O=C1C(=O)N(CCCCCN2C(=O)C(=O)c3ccccc32)c2ccccc21,90.9,94.3,100,26,Non-Toxic,Non-Toxic,Non-Toxic,Non-Toxic,,,,,,,
O=C1C(=O)N(CCCCN2C(=O)C(=O)c3cc(Cl)ccc32)c2ccccc21,100,,,,Non-Toxic,Non-Toxic,Non-Toxic,Non-Toxic,inactive,inactive,100%,100,25,75,
O=C1C(=O)N(CCN2C(=O)C(=O)c3ccccc32)c2ccccc21,96.8,6.75,,,Non-Toxic,Non-Toxic,Non-Toxic,Non-Toxic,inactive,,,,,,
O=C1C(=O)N(CCCCCCCCN2C(=O)C(=O)c3cc(Br)ccc32)c2ccccc21,96.8,51.1,,,Non-Toxic,Non-Toxic,Non-Toxic,Non-Toxic,inactive,,,,,,
O=C1C(=O)N(CCCN2C(=O)C(=O)c3cc(Cl)ccc32)c2ccccc21,100,,,,Non-Toxic,Non-Toxic,Non-Toxic,Non-Toxic,inactive,inactive,,,,,
O=C1C(=O)N(CCCCN2C(=O)C(=O)c3ccccc32)c2ccccc21,61.3,11.6,,,Non-Toxic,Non-Toxic,Non-Toxic,Non-Toxic,inactive,,,,,,
O=C1C(=O)N(CCCCCCN2C(=O)C(=O)c3cc(F)ccc32)c2ccccc21,100,30.9,,,Non-Toxic,Non-Toxic,Non-Toxic,Non-Toxic,inactive,,,,,,
C[C@@H]1[C@H](O)[C@@H](C)/C=C/C=C/C=C/C=C/C=C/C=C/C=C/[C@H](O[C@@H]2O[C@H](C)[C@@H](O)[C@H](N)[C@@H]2O)C[C@@H]2O[C@](O)(C[C@@H](O)C[C@@H](O)[C@H](O)CC[C@@H](O)C[C@@H](O)CC(=O)O[C@H]1C)C[C@H](O)[C@H]2C(=O)O [AMPHOTERICIN B],,,,,,,,,,,,,,,0.2
O=C1C(=O)N(CCCN2C(=O)C(=O)c3ccccc32)c2ccccc21,96.8,7.84,,,Non-Toxic,Non-Toxic,Non-Toxic,Non-Toxic,inactive,,,,,,
CCCCCCCCOC(=O)c1cc(O)c(O)c(O)c1 [OCTYL_GALLATE],,,,,,,,,,,0%,0,0,0,
O=C1C(=O)N(CCCCCCCCN2C(=O)C(=O)c3cc(Cl)ccc32)c2ccccc21,75.8,8.56,,,Non-Toxic,Non-Toxic,Non-Toxic,Non-Toxic,inactive,,,,,,

# Source: ChEMBL document CHEMBL4261570, “Design, Synthesis and Preliminary Antimicrobial Evaluation of N-Alkyl Chain Tethered C-5 Functionalized Bis-Isatins” (Medchemcomm, 2017)
